Experimental data taken from ChEMBL document CHEMBL3871269, “Conjugates of podophyllotoxin and norcantharidin as dual inhibitors of topoisomeraseⅡ and protein phosphatase 2A” (Eur J Med Chem, 2016).
Activity calls are given as the source filed them. The rule behind the calls is not given here.

Assays:
[1] = Cytotoxicity against human A549 cells measured after 48 hrs by MTT assay; format: functional, cell-based; details: A549, 48 h
In short: (§1)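 MTT growth assay; cells seeded at 5×10³/well in RPMI1640 with 10% heat-inactivated FBS, attached 4–6 h, then exposed to five concentrations (0.01–100 μM, compounds dissolved in saline) for 48 h at 37 °C, 5% CO₂. MTT added for 4 h, formazan dissolved in DMSO, absorbance read at 490 nm. IC50 taken from log plot of percent of control versus concentration; means ± SD of triplicate experiments.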

[2] = Cytotoxicity against human HepG2 cells measured after 48 hrs by MTT assay; format: functional, cell-based; details: HepG2, 48 h; in short: as §1
[3] = Cytotoxicity against human HeLa cells measured after 48 hrs by MTT assay; format: functional, cell-based; in short: as §1
[4] = Cytotoxicity against human HCT8 cells measured after 48 hrs by MTT assay; format: functional, cell-based; details: HCT-8, 48 h; in short: as §1
[5] = Cytotoxicity against human WI38 cells measured after 48 hrs by MTT assay; format: toxicity, cell-based, WI-38
In short: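 MTT growth inhibition in WI-38 lung fibroblasts. Cells seeded at 5×10³/well in RPMI1640 with 10% heat-inactivated FBS, attached 4–6 h, then exposed 48 h at 37 °C, 5% CO₂ to five concentrations (0.01–100 μM, saline-dissolved). MTT 4 h, DMSO solubilisation, A490. IC50 from log plot of percent control vs concentration; triplicate, mean ± SD.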

[6] = Octanol-water partition coefficient, log P of the compound; format: physicochemical
In short: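 Partition coefficient P = compound concentration in 1-octanol / compound concentration in water.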

[7] = Inhibition of human RBC PP2A assessed as reduction in free phosphate ion release using Lys-Arg-pThr-Ile-Arg as substrate preincubated for 10 mins followed by substrate addition measured after 60 mins by malachite green method
In short: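 Purified PP2A (0.6 mU/well) preincubated with inhibitor 10 min at 37 °C. Reaction started with 200 μM Lys-Arg-pThr-Ile-Arg in 50 mM Tris-HCl pH 7.0, 100 μM CaCl₂; 60 min at room temperature. Released phosphate read by malachite green at 650 nm after 10 min; enzyme-plus-buffer blanks. IC50 from dose–response; mean of three independent experiments in duplicate.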

HepG2 [8] = test: Inhibition of PP2A in human HepG2 cells assessed as residual activity by measuring phosphopeptide substrate level at 1 uM using RRAT(pT)VA as substrate preincubated for 24 hrs followed by substrate addition measured after 30 mins by molybdate dye based assay relative to control; format: cell-based
In short: (§2)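 HepG2 cells treated 24 h in six-well plates, lysed, endogenous phosphate removed. Lysate incubated 30 min at 37 °C with phosphopeptide RRAT(pT)VA (5 μL of 1 mM). Stopped with molybdate dye mix; A600 after 15 min. Activity from phosphate standard curve, expressed relative to untreated control; mean ± SD.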

HepG2 [9] = test: Inhibition of PP2A in human HepG2 cells assessed as residual activity by measuring phosphopeptide substrate level at 2 uM using RRAT(pT)VA as substrate preincubated for 24 hrs followed by substrate addition measured after 30 mins by molybdate dye based assay relative to control; format: cell-based; in short: as §2
HepG2 [10] = test: Inhibition of PP2A in human HepG2 cells assessed as residual activity by measuring phosphopeptide substrate level at 5 uM using RRAT(pT)VA as substrate preincubated for 24 hrs followed by substrate addition measured after 30 mins by molybdate dye based assay relative to control; format: cell-based; in short: as §2
HepG2 [11] = test: Inhibition of PP2A in human HepG2 cells assessed as reduction in phosphopeptide substrate level using RRAT(pT)VA as substrate preincubated for 24 hrs followed by substrate addition measured after 30 mins by molybdate dye based assay; format: cell-based; in short: as §2
Homo sapiens [12] = species: Homo sapiens; test: Inhibition of human topoisomerase-2 catalytic activity assessed as reduction in pBR322 supercoiled DNA relaxation up to 100 uM measured after 60 mins by ethidium bromide staining agarose gel electrophoresis
In short: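 Relaxation assay with supercoiled pBR322 (250 ng/μL) and topoisomerase II (4 units) in kit buffer, 20 μL, 60 min at 37 °C. Compound at 50 or 100 μM. Stopped with 10% SDS, proteinase K, chloroform/isoamyl alcohol extraction. Run on 1% agarose in TAE pH 8.0, ethidium bromide stained.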

HepG2 [13] = test: Induction of cell cycle arrest in human HepG2 cells assessed as accumulation at G2/M phase measured after 24 hrs by propidium iodide staining based flow cytometry; format: functional
In short: (§3)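 HepG2 cells exposed 24 h to 0, 0.5 or 1 μM. (1–5)×10⁵ cells harvested, PBS-washed, fixed in 70% ice-cold ethanol at least overnight. Stained 15 min in dark with 1% Triton X-100, 0.01% RNase, 0.05% PI. Cell-cycle distribution by flow cytometry.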

HepG2 [14] = test: Induction of cell cycle arrest in human HepG2 cells assessed as accumulation at G2/M phase at 0.5 uM measured after 24 hrs by propidium iodide staining based flow cytometry (reference value: 9.4%); format: functional
HepG2 [15] = test: Induction of cell cycle arrest in human HepG2 cells assessed as accumulation at G2/M phase at 1 uM measured after 24 hrs by propidium iodide staining based flow cytometry (reference value: 9.4%); format: functional
HepG2 [16] = test: Induction of cell cycle arrest in human HepG2 cells assessed as increase in cyclin B1 expression at 0.5 to 1 uM measured after 24 hrs by western blot method; format: functional, cell-based
In short: (§4)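 HepG2 cells grown 24 h in flasks, then treated with 0, 0.5 or 1 μM for 24 h. Lysis in Tris/NP-40/SDS buffer with protease inhibitors; Bradford protein assay. 30 μg protein on 10% or 12% SDS-PAGE, PVDF transfer, milk block 2 h. Cyclin B1 or cdc2 antibodies (1:500–1:1000) overnight at 4 °C, then secondary. β-actin loading control.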

HepG2 [17] = test: Induction of cell cycle arrest in human HepG2 cells assessed as decrease in G1 phase at 0.5 to 1 uM measured after 24 hrs by propidium iodide staining based flow cytometry; format: functional; in short: as §3
HepG2 [18] = test: Induction of cell cycle arrest in human HepG2 cells assessed as decrease in G1 phase by propidium iodide staining based flow cytometry; format: functional; details: TDE = time-dependent effect; in short: as §3
HepG2 [19] = test: Induction of cell cycle arrest in human HepG2 cells assessed as increase in cyclin B1 expression measured after 24 hrs by western blot method; format: functional, cell-based; in short: as §4
HepG2 [20] = test: Induction of cell cycle arrest in human HepG2 cells assessed as increase in cyclin cdc-2 expression measured after 24 hrs by western blot method; format: functional, cell-based; in short: as §4
Bos taurus = species: Bos taurus; test: Binding affinity to calf thymus DNA at 1 uM at pH 7.2 measured after 5 mins by fluorescence spectroscopic method
In short: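 CT DNA titrated (0–5 μM) into 1 μM compound in pH 7.2 PBS, equilibrated 5 min at 25 °C. Excitation at 318 nm, emission recorded over 280–400 nm. CT DNA samples in PBS at matching concentrations served as blanks.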

Homo sapiens [21] = species: Homo sapiens; test: Inhibition of human topoisomerase-2 catalytic activity assessed as reduction in pBR322 supercoiled DNA relaxation at 100 uM measured after 60 mins by ethidium bromide staining agarose gel electrophoresis
In short: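 Kit-based relaxation assay: supercoiled pBR322 plasmid DNA (250 ng/μL) with topoisomerase II (4 units) in kit assay buffer, 20 μL final, 60 min at 37 °C. Reaction stopped with 10% SDS, proteinase K treated, chloroform/isoamyl alcohol (24:1) extracted. Products resolved on 1% agarose in TAE (pH 8.0), ethidium bromide stained. Test concentrations 50 and 100 μM.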

Row | SMILES | IC50 [1] [µM] | IC50 [2] [µM] | IC50 [3] [µM] | IC50 [4] [µM] | IC50 at 48 h [5] [µM] | logP ([6]; read-out: logP) | IC50 [7] [µM] | also measured
1 | COc1cc([C@@H]2c3cc4c(cc3[C@@H](NC(=O)CCCN3C(=O)C5C6CCC(O6)C5C3=O)[C@H]3COC(=O)[C@H]23)OCO4)cc(OC)c1O (stereo partly drawn) | 4.57 | < 0.01 | 4.33 | 3.48 | > 100 | 0.68 | 0.49 | Activity (HepG2 [8]): 73%; Activity (HepG2 [9]): 32%; Activity (HepG2 [10]): 27%; inhibition (HepG2 [11]): Dose-dependent effect; inhibition (Homo sapiens [12]): Active; Activity (HepG2 [13]): Dose-dependent effect; Activity (HepG2 [14]): 27.6%; Activity (HepG2 [15]): 58.6%; Activity (HepG2 [16]): Active; Activity (HepG2 [17]): Active; Activity (HepG2 [18]): Tde; Activity (HepG2 [19]): Dose-dependent effect; Activity (HepG2 [20]): Dose-dependent effect; Activity (Bos taurus): Active
2 | CC[C@H](C)[C@@H](C(=O)N[C@@H]1c2cc3c(cc2[C@@H](c2cc(OC)c(O)c(OC)c2)[C@H]2C(=O)OC[C@@H]21)OCO3)N1C(=O)C2C3CCC(O3)C2C1=O (stereo partly drawn) | 10.1 | 3.21 | 2.52 | 23.6 | 65.2 | 1.91 | 75.7 | –
3 | COc1cc([C@@H]2c3cc4c(cc3[C@@H](O[C@@H]3O[C@@H]5CO[C@@H](C)O[C@H]5[C@H](O)[C@H]3O)[C@H]3COC(=O)[C@H]23)OCO4)cc(OC)c1O [ETOPOSIDE] | 29.7 | 5.21 | 13.5 | 10 | 17.6 | – | – | logP [6]: 2.74; inhibition (Homo sapiens [21]): Active
4 | O=C1OC(=O)C2C3CCC(O3)C12 (stereo not drawn) [DEMETHYL-CANTHARIDIN] | 12.2 | – | – | – | 26.7 | – | 0.48 | –
5 | COc1cc([C@@H]2c3cc4c(cc3[C@@H](NC(=O)[C@H](Cc3cc5ccccc5[nH]3)N3C(=O)C5C6CCC(O6)C5C3=O)[C@H]3COC(=O)[C@H]23)OCO4)cc(OC)c1O (stereo partly drawn) | 12 | 6.84 | 2.35 | 15.2 | 72.4 | 1.69 | 58.3 | –
6 | COc1cc([C@@H]2c3cc4c(cc3[C@@H](NC(=O)CCN3C(=O)C5C6CCC(O6)C5C3=O)[C@H]3COC(=O)[C@H]23)OCO4)cc(OC)c1O (stereo partly drawn) | 6.21 | 8.42 | 10.8 | 17.2 | > 100 | 0.41 | 9.52 | –
7 | COc1cc([C@@H]2c3cc4c(cc3[C@@H](NC(=O)[C@H](CCSC)N3C(=O)C5C6CCC(O6)C5C3=O)[C@H]3COC(=O)[C@H]23)OCO4)cc(OC)c1O (stereo partly drawn) | 6.12 | 7.04 | 2.82 | 12.3 | 30.4 | 0.93 | 1.29 | –
8 | COc1cc([C@@H]2c3cc4c(cc3[C@@H](NC(=O)[C@H](C(C)C)N3C(=O)C5C6CCC(O6)C5C3=O)[C@H]3COC(=O)[C@H]23)OCO4)cc(OC)c1O (stereo partly drawn) | 6.73 | 1.62 | 8.3 | 7.81 | 44.4 | 1.48 | 1.12 | –
9 | COc1cc([C@@H]2c3cc4c(cc3[C@@H](NC(=O)[C@H](Cc3ccccc3)N3C(=O)C5C6CCC(O6)C5C3=O)[C@H]3COC(=O)[C@H]23)OCO4)cc(OC)c1O (stereo partly drawn) | 14.1 | 5.53 | 16 | 11.6 | 29.6 | 2.27 | > 100 | –
10 | COc1cc([C@@H]2c3cc4c(cc3[C@@H](NC(=O)[C@H](CC(C)C)N3C(=O)C5C6CCC(O6)C5C3=O)[C@H]3COC(=O)[C@H]23)OCO4)cc(OC)c1O (stereo partly drawn) | 8.11 | 10.5 | > 100 | 21.4 | 21.9 | 1.83 | > 100 | –
11 | COc1cc([C@@H]2c3cc4c(cc3[C@@H](NC(=O)[C@H](c3ccccc3)N3C(=O)C5C6CCC(O6)C5C3=O)[C@H]3COC(=O)[C@H]23)OCO4)cc(OC)c1O (stereo partly drawn) | 7.03 | 1.98 | 28.5 | 15.3 | 26.7 | 1.99 | > 100 | –
12 | COc1cc([C@@H]2c3cc4c(cc3[C@@H](NC(=O)c3ccc(N5C(=O)C6C7CCC(O7)C6C5=O)cc3)[C@H]3COC(=O)[C@H]23)OCO4)cc(OC)c1O (stereo partly drawn) | 3.42 | 0.1 | 2.61 | 3.12 | 46.5 | 2.06 | 3.63 | –
13 | COc1cc([C@@H]2c3cc4c(cc3[C@@H](NC(=O)CN3C(=O)C5C6CCC(O6)C5C3=O)[C@H]3COC(=O)[C@H]23)OCO4)cc(OC)c1O (stereo partly drawn) | 5.47 | 0.14 | 1.65 | 17.1 | 33.5 | 0.13 | 0.68 | –
14 | COc1cc([C@@H]2c3cc4c(cc3[C@@H](NC(=O)[C@H](C)N3C(=O)C5C6CCC(O6)C5C3=O)[C@H]3COC(=O)[C@H]23)OCO4)cc(OC)c1O (stereo partly drawn) | 44.5 | 13.7 | 15.1 | 16.9 | 35.6 | 0.62 | > 100 | –
